Test results: PMC8265595 (Neuropharmacology, 2020)
Several values for one entry are separate records, joined by “and”; a condition that tells them apart may be missing. Equal values may be shown once.

Experiments:
α1β2γ2 GABAA receptor [1] = biological target: T1, α1β2γ2 GABAA receptor (Homo sapiens, UniProt P14867+P18507+P47870); experiment: P4S concentration-response with and without 200 nM zuranolone, Ltk cells; assay type: cell-based; conditions: for EC50: EC50 of P4S, α1β2γ2, Ltk cells
In short: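 Ltk cells stably expressing α1β2γ2; whole-cell patch clamp at −80 mV, n = 11. P4S was applied at 0.1–1000 μM in log steps, with or without a fixed 200 nM test compound. Currents were normalized to the maximum current from a saturating GABA concentration.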

[2] = Plasma and brain concentrations in PTZ behavioral study; assay type: in vivo; conditions: mouse, between 0.3 and 1 mg/kg PO
In short: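 Plasma and brain were collected from a subset of PTZ-study mice plus satellite PK mice (n = 3–4 per dose) after PO dosing. Brain was homogenized in 3 vol PBS, extracted by acetonitrile protein precipitation with internal standard, and quantified by LC-MS/MS against a spiked calibration curve.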

[3] = tested on: other ion channel and hormone receptors, including AMPA and NMDA; conditions: ref Martinez-Botella et al., 2017; cited from earlier work
[4] = biological target: human recombinant α1β3γ2 GABAA receptor (Homo sapiens, UniProt P14867+P28472); experiment: IonWorks Barracuda patch clamp, α1β3γ2 in HEK cells; assay type: cell-based
human recombinant α1β3γ2 GABAA receptor, sequence (P14867 28-456): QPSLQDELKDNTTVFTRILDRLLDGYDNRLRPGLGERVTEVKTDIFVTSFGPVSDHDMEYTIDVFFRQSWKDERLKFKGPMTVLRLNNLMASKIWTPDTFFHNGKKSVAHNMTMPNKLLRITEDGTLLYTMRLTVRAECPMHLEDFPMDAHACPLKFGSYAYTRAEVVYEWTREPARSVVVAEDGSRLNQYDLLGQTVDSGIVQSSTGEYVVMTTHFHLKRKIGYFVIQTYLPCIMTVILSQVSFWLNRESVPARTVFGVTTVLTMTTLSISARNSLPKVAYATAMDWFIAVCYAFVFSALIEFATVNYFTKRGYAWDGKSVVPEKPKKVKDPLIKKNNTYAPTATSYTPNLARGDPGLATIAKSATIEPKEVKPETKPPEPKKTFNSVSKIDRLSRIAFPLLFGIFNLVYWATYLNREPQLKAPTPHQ
human recombinant α1β3γ2 GABAA receptor, sequence (P28472 26-473): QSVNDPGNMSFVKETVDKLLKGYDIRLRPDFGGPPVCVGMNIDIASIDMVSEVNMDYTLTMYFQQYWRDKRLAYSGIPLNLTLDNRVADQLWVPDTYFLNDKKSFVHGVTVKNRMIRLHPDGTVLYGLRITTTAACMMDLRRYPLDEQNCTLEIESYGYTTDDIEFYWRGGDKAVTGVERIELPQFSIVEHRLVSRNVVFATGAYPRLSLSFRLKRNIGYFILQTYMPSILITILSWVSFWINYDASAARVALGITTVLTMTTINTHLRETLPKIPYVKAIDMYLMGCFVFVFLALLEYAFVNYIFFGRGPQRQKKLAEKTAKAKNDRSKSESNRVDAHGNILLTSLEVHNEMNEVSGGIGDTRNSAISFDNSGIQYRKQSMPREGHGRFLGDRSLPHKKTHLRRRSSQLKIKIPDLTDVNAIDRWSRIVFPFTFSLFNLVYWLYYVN
human recombinant α1β3γ2 GABAA receptor, sequence (P18507 40-475 partner): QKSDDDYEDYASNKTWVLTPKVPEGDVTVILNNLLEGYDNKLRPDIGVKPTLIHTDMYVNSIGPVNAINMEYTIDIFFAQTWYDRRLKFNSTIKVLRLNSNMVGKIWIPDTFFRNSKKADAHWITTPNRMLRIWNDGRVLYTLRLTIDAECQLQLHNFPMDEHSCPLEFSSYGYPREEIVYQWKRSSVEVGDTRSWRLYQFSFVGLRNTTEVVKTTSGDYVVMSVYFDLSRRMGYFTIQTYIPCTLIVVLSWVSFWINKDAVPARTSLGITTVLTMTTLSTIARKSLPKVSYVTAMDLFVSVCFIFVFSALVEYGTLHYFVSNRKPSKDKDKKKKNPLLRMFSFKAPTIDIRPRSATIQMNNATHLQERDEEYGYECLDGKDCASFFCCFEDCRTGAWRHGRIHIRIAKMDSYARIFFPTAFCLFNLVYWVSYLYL
In short: (§1)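 HEK cells stably expressing human receptors; automated perforated-patch whole-cell recording at −70 mV. Extracellular buffer pH 7.4; KCl-based intracellular solution pH 7.2. Submaximal GABA applied alone, then co-applied with test compound at half-log steps 0.01–30 μM (0.3% DMSO, 0.02% Cremophor); n = 4 per concentration. GABA: 5 μM α1β3γ2, 2 μM α2β3γ2, 12.5 μM α3β3γ2, 2 μM α5β3γ2. Potentiation = peak with test compound / peak with GABA alone ×100.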

[5] = Plasma concentrations in rats designated for pharmacokinetic analysis; assay type: in vivo; conditions: rat, po
[6] = biological target: human recombinant α6β3δ GABAA receptor (Homo sapiens, UniProt P28472+Q16445); experiment: Two electrode voltage clamp, α6β3δ in Xenopus oocytes; assay type: cell-based
human recombinant α6β3δ GABAA receptor, sequence (Q16445 20-453): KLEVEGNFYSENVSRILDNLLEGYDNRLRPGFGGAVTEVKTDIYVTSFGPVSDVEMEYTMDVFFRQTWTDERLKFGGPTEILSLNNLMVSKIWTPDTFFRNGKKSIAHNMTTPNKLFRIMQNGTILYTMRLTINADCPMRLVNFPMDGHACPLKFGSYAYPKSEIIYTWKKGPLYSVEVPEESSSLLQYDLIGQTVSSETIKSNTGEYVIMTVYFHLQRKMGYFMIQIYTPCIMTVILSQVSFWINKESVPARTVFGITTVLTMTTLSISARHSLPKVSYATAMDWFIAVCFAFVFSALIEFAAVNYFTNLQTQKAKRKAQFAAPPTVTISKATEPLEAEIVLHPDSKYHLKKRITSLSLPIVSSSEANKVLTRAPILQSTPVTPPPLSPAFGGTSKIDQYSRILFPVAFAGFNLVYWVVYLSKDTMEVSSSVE
human recombinant α6β3δ GABAA receptor, sequence (P28472 26-473): as the sequence (P28472 26-473) above
human recombinant α6β3δ GABAA receptor, sequence (O14764 17-452 partner limits assumed): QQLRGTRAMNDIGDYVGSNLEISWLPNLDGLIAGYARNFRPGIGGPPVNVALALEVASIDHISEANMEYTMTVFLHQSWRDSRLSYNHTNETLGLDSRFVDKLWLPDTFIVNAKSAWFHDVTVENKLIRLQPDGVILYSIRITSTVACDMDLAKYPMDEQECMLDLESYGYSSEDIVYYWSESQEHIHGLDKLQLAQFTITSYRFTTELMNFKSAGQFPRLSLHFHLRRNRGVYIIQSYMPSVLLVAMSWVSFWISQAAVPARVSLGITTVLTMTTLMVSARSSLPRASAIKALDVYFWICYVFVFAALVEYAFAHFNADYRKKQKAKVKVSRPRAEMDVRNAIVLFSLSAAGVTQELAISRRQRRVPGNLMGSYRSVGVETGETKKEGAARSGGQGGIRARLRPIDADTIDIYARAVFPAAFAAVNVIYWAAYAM
In short: (§2)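 Xenopus oocytes expressing subunit cDNA; two-electrode voltage clamp at −80 mV, 18 °C, superfused with OR2 medium pH 7.4. Submaximal GABA given alone for 15 s, then co-applied with test compound at half-log steps 0.1–10 μM (0.3% DMSO). GABA: 10 μM for α1β1γ2, 3 μM for α6β3δ. n = 3 cells per concentration. Potentiation = peak amplitude with test compound / GABA alone ×100.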

β-band EEG power = experiment: PharmacoEEG, β-band EEG power and sleep/wake; assay type: in vivo; conditions: rat; for sleep time: p < 0.05
In short: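 Adult male Sprague Dawley rats (n = 7 per group) with implanted epidural EEG screw electrodes and EMG were tested after 2 weeks' recovery. After 1 h baseline, they received test compound (0.3, 3 or 20 mg/kg) or vehicle (30% SBECD) PO, followed by 6 h continuous EEG. Sleep/wake was scored in 10 s epochs from EEG/EMG and checked by a blinded expert. Analysis used one-way ANOVA and two-way repeated-measures ANOVA vs vehicle.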

[7] = biological target: human recombinant α3β3γ2 GABAA receptor (Homo sapiens, UniProt P28472+P34903); experiment: IonWorks Barracuda patch clamp, α3β3γ2 in HEK cells; assay type: cell-based
human recombinant α3β3γ2 GABAA receptor, sequence (P34903 29-492): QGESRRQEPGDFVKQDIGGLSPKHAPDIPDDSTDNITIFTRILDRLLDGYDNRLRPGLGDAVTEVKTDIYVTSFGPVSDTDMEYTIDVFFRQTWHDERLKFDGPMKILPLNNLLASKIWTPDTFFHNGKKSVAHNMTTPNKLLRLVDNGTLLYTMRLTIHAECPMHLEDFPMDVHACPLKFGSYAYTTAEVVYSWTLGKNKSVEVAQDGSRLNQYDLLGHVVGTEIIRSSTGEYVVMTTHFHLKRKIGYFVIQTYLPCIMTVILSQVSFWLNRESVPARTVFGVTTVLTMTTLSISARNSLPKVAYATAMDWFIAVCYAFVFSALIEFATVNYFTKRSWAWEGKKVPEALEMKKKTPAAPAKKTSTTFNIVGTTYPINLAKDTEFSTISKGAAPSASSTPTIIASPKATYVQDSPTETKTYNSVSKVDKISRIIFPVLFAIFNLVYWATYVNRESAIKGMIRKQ
human recombinant α3β3γ2 GABAA receptor, sequence (P28472 26-473): as the sequence (P28472 26-473) above
human recombinant α3β3γ2 GABAA receptor, sequence (P18507 40-475 partner): as the sequence (P18507 40-475 partner) above
In short: as §1

[8] = biological target: human recombinant α5β3γ2 GABAA receptor (Homo sapiens, UniProt P28472+P31644); experiment: IonWorks Barracuda patch clamp, α5β3γ2 in HEK cells; assay type: cell-based
human recombinant α5β3γ2 GABAA receptor, sequence (P31644 32-462): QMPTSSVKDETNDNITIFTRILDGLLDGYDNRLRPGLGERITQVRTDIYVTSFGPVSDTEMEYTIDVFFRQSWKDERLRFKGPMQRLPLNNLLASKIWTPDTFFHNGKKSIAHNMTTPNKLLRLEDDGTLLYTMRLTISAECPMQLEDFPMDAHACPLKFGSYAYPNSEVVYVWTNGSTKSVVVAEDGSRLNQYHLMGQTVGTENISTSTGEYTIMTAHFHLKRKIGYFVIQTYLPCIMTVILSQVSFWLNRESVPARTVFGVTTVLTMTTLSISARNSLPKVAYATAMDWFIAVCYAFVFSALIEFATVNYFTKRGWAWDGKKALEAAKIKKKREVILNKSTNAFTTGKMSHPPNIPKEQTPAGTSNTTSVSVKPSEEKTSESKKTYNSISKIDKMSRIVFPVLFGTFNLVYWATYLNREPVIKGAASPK
human recombinant α5β3γ2 GABAA receptor, sequence (P28472 26-473): as the sequence (P28472 26-473) above
human recombinant α5β3γ2 GABAA receptor, sequence (P18507 40-475 partner): as the sequence (P18507 40-475 partner) above
In short: as §1

α1β2γ2 GABAA receptor [9] = biological target: T1, α1β2γ2 GABAA receptor; experiment: Synergy with diazepam, α1β2γ2 in Ltk cells, isobolographic analysis; assay type: cell-based; conditions: for concentration applied alone required to reach 150% effect level: α1β2γ2, isobologram
[10] = tested on: transient receptor potential cation channel subfamily V member 1 receptor; conditions: 10 μM; ref Martinez-Botella et al., 2017; cited from earlier work
8 cardiac ion channels = conditions: ref Martinez-Botella et al., 2017; cited from earlier work
α4β3δ GABAA receptor [11] = biological target: T2, α4β3δ GABAA receptor (Homo sapiens, UniProt P28472+P48169); experiment: Synergy with diazepam, α4β3δ in CHO cells; assay type: cell-based
T2 sequence (P48169 36-554): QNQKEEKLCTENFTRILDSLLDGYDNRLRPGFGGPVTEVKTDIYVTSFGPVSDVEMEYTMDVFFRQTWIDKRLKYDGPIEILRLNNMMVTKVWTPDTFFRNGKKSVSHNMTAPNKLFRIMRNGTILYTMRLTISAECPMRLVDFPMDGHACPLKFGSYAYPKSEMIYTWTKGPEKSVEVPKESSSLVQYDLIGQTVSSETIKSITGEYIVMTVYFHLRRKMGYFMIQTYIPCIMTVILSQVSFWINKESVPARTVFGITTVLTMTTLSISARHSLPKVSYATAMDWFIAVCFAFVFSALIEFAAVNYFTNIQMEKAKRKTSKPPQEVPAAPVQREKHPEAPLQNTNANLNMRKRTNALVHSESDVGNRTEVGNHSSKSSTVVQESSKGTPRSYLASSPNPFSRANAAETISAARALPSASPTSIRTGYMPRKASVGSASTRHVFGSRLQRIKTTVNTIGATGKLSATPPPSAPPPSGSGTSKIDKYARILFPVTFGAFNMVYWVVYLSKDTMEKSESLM
T2 sequence (P28472 26-473): as the sequence (P28472 26-473) above
T2 sequence (O14764 17-452 partner limits assumed): as the sequence (O14764 17-452 partner limits assumed) above

[12] = biological target: human recombinant α2β3γ2 GABAA receptor (Homo sapiens, UniProt P28472+P47869); experiment: IonWorks Barracuda patch clamp, α2β3γ2 in HEK cells; assay type: cell-based
In short: as §1

glycine = conditions: 10 μM, ref Martinez-Botella et al., 2017; cited from earlier work
α4β3δ GABAA receptor [13] = biological target: T2, α4β3δ GABAA receptor; experiment: Whole cell patch clamp, GABA-evoked currents, α4β3δ in CHO cells; assay type: cell-based
In short: (§3)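 Whole-cell patch clamp at −80 mV in Ltk cells (stable α1β2γ2, n = 7; α2β2γ2, n = 3) or CHO cells (transient α4β3δ, n = 6). Each cell received test compound (0.1% DMSO) sequentially at 0.01–10 μM, 30 s before each 2 s pulse of 2 μM GABA. Gravity-fed perfusion, exchange within 300–500 ms. For δ-containing cells, DS-2 was applied at the end to confirm δ expression. Potentiation = peak ratio ×100.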

[14] = Brain and plasma pharmacokinetics after single IP or PO dose; assay type: in vivo, mouse; conditions: for time of maximum plasma concentration (Cmax) post dose: CD1 mouse; for Cmax / bioavailability: male, CD-1, mouse, plasma, 10 mg/kg
In short: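 Adult male CD-1 mice received a single 10 mg/kg dose: IP in 15% HP-β-CD or PO in 30% SBECD. Sampling: IP at 0.5–8 h (n = 2 per time point); PO at 0.167–12 h (n = 3 per time point). Plasma (K2 EDTA) and snap-frozen brain were collected. Brain was homogenized in 3 vol PBS, extracted by acetonitrile precipitation with internal standard, and assayed by LC-MS/MS (C18, water:methanol gradient, positive MRM). Brain:plasma ratio from a single point at 1 h.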

α1β2γ2 GABAA receptor [15] = biological target: T1, α1β2γ2 GABAA receptor; experiment: Whole cell patch clamp, GABA-evoked currents, α1β2γ2 in Ltk cells; assay type: cell-based
In short: as §3

[16] = Phase 1, healthy volunteers, ref Hoffmann et al., 2019, cited from earlier work
sigma = conditions: 10 μM, ref Martinez-Botella et al., 2017; cited from earlier work
[17] = biological target: human recombinant α2β2γ2 GABAA receptor (Homo sapiens, UniProt P47869+P47870); experiment: Whole cell patch clamp, GABA-evoked currents, α2β2γ2 in Ltk cells; assay type: cell-based
In short: as §3

[18] = tested on: 22 nuclear hormone receptors; conditions: ref Martinez-Botella et al., 2017; cited from earlier work
PTZ-induced seizures = experiment: Pentylenetetrazole-induced seizures; assay type: in vivo, mouse; conditions: vehicle 751 ± 67 s
dentate granule cells = experiment: Acute hippocampal slice recording, tonic current and sIPSCs after washout; assay type: cell-based, mouse; conditions: for tonic current density: 15 min pre-incubation, 30–50 min wash; for sIPSC amplitude / sIPSC decay: after 30–50 min wash
In short: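 Acute brain slices from postnatal day 21 C57 mice were held in a holding chamber with 0.1 or 1 μM test compound for 15 min. They were then perfused (2 mL/min) with oxygenated ACSF for 30–50 min before whole-cell patch clamp of dentate granule cells (n = 6–7). Tonic current is the baseline shift with 100 μM picrotoxin, divided by capacitance. sIPSCs were inspected visually and only single-peak events were kept.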

[19] = biological target: human recombinant α1β1γ2 GABAA receptor (Homo sapiens, UniProt P14867+P18505); experiment: Two electrode voltage clamp, α1β1γ2 in Xenopus oocytes; assay type: cell-based
In short: as §2

T1 sequence (P14867 28-456): as the sequence (P14867 28-456) above
T1 sequence (P47870 25-512 limits assumed): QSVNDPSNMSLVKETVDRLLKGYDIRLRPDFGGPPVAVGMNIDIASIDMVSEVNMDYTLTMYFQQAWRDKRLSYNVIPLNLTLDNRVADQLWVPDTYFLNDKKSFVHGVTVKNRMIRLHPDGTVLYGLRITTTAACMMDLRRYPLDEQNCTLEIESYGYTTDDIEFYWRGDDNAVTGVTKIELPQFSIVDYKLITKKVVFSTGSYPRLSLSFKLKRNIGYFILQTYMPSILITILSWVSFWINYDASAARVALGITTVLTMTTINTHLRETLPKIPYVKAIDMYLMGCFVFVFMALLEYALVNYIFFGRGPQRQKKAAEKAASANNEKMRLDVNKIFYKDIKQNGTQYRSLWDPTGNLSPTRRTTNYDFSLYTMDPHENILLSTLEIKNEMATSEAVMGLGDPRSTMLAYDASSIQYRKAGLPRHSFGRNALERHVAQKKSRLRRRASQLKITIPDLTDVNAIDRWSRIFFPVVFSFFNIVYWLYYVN
T1 sequence (P18507 40-475): as the sequence (P18507 40-475 partner) above

O=S(=O)(O)C1CCNCC1 [P4S, piperidine-4-sulphonic acid]
EC50 (α1β2γ2 GABAA receptor [1]; P4S alone): 45000 nM and 44500 nM
EC50 (α1β2γ2 GABAA receptor [1]; with 200 nM zuranolone): 25200 nM
Emax of P4S (α1β2γ2 GABAA receptor [1]; P4S alone, normalized to maximum current evoked by saturating GABA (100 μM)): 25%

C[C@@]1(O)CC[C@H]2[C@H](CC[C@@H]3[C@@H]2CC[C@]2(C)[C@@H](C(=O)Cn4cc(C#N)cn4)CC[C@@H]32)C1 [zuranolone, 3α-Hydroxy-3β-methyl-21-(4-cyano-1H-pyrazol-1’-yl)-19-nor-5β-pregnan-20-one]
brain concentrations [2]: 60 to 143 ng/g
selectivity for GABAA receptors vs other ion channel and hormone receptors [3]: selective
EC50 [4]: 390 nM
Emax ([4]; HEK293): 684%
concentration at 60 min ([5]; 0.3 mg/kg): 22 ng/mL
concentration at 60 min ([5]; 3 mg/kg): 301 ng/mL
concentration at 60 min ([5]; 20 mg/kg): 1470 ng/mL
EC50 [6]: 780 nM
sleep or wake time (β-band EEG power; 0.3 mg/kg PO): No changes in sleep or wake time
β-band EEG power relative to vehicle (β-band EEG power; 0.3 mg/kg PO, p = 0.58): did not elicit a significant increase
time of β-band EEG power peak post dose (β-band EEG power; 3 mg/kg PO): approximately 0.5 h
β-band EEG power at one hour vs vehicle (β-band EEG power; 3 mg/kg PO, p < 0.0005): significantly greater than vehicle
sleep time (β-band EEG power; 3 mg/kg PO): increased sleep time during the first hour
time of β-band EEG power peak (β-band EEG power; 20 mg/kg PO): ≤ 30 min
sleep time (β-band EEG power; 20 mg/kg PO): increased time spent in sleep during all three hours
β-band EEG power at one hour vs vehicle (β-band EEG power; 20 mg/kg PO, p = 0.79): not significantly different from vehicle
EC50 [7]: 293 nM
Emax ([7]; HEK293): 291%
EC50 [8]: 298 nM
Emax ([8]; HEK293): 534%
EC50 (α1β2γ2 GABAA receptor [9]): 844 nM
concentration required to potentiate the current greater than 150% (α1β2γ2 GABAA receptor [9]; α1β2γ2, coapplied with 100 nM DZP): 10 nM
interaction of zuranolone and DZP by isobolographic analysis (α1β2γ2 GABAA receptor [9]; α1β2γ2, coapplied zuranolone and DZP): synergistically
maximal potentiation (α1β2γ2 GABAA receptor [9]; α1β2γ2, in the presence of 100 nM DZP): 1084%
concentration applied alone required to reach 150% effect level (α1β2γ2 GABAA receptor [9]): 315 nM
maximal potentiation (α1β2γ2 GABAA receptor [9]; α1β2γ2, without DZP): 511%
antagonist activity [10]: 96%
effects at 8 cardiac ion channels (8 cardiac ion channels): no significant effects
EC50 (α4β3δ GABAA receptor [11]): 135 nM
EC50 [12]: 516 nM
inhibition of radioligand binding (glycine): 57%
EC50 (α4β3δ GABAA receptor [13]): 118 nM
Emax (α4β3δ GABAA receptor [13]; CHO): 556%
time of maximum plasma concentration (Cmax) post dose ([14]; 10 mg/kg IP): 30 min
time of maximum plasma concentration (Cmax) post dose ([14]; 10 mg/kg PO): 30 min
Cmax ([14]; ip): 3200 ng/mL
bioavailability ([14]; ip): 89%
Cmax ([14]; po): 1340 ng/mL
bioavailability ([14]; po): 62%
EC50 (α1β2γ2 GABAA receptor [15]): 430 nM
tolerability ([16]; oral administration): generally well tolerated
pharmacokinetics following oral administration [16]: predictable pharmacokinetics
inhibition of radioligand binding (sigma): 87%
EC50 [17]: 184 nM
effects at 22 nuclear hormone receptors [18]: no significant effects
latency to tonic seizures (PTZ-induced seizures; mouse, 0.3 mg/kg PO, non-significant trend (p = 0.06)): 1033 ± 179 s
latency to tonic seizures (PTZ-induced seizures; mouse, 1, 3, and 10 mg/kg PO, 60 min prior to 120 mg/kg PTZ): ≥ 1688 ± 56 s
tonic current density (dentate granule cells; 0.1 μM): 2.48 ± 0.7 pA/pF
sIPSC amplitude (dentate granule cells; 0.1 μM): 99 ± 26 pA
sIPSC decay (dentate granule cells; 0.1 μM): 10 ± 1 ms
tonic current density (dentate granule cells; 1 μM): 5.55 ± 1.3 pA/pF
sIPSC amplitude (dentate granule cells; 1 μM): 57 ± 7 pA
sIPSC decay (dentate granule cells; 1 μM): 24 ± 4 ms
sIPSC frequency (dentate granule cells; following zuranolone exposure): no change
EC50 [19]: 1260 nM

CN1C(=O)CN=C(c2ccccc2)c2cc(Cl)ccc21 [DZP, diazepam, reference compound]
enhancement of GABA currents (α1β2γ2 GABAA receptor [9]; 100 nM DZP alone, α1β2γ2, 2 μM GABA): 104%
concentration applied alone required to reach 150% effect level (α1β2γ2 GABAA receptor [9]): 360 nM
potentiation of current when applied alone (α4β3δ GABAA receptor [11]; α4β3δ, DZP alone): did not potentiate
